In ChEMBL document CHEMBL1144602, “Synthesis and in vitro binding studies of substituted piperidine naphthamides. Part I: Influence of the substitution on the basic nitrogen and the position of the amide on the affinity for D2L, D4.2, and 5-HT2A receptors” (Bioorg Med Chem Lett, 2007):
pKi: −log10 of the molar value.

Columns and labels:
D(4) dopamine receptor = molecular target: T1, D(4) dopamine receptor (Homo sapiens, UniProt P21917); assay: Displacement of [3H]nemonapride from human cloned dopamine D4.2 receptor
T1 sequence (P21917 whole entry): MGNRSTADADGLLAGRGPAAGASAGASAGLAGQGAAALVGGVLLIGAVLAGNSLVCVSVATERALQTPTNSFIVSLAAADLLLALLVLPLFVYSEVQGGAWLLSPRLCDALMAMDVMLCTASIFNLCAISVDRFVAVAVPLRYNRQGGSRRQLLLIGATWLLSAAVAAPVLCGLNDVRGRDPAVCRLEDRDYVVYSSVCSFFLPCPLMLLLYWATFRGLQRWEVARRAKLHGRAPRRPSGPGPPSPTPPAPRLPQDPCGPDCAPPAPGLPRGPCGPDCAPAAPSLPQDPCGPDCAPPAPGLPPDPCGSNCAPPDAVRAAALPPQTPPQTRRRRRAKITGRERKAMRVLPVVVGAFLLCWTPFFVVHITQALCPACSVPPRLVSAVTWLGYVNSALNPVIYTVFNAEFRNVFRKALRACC
How it was run: (§1)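 Radioligands were [3H]ketanserin for native rat 5-HT2A, [3H]nemonapride for cloned human D4.2 and [3H]spiperone for cloned human D2L. Ki was determined only for compounds giving >50% inhibition in a 1 µM screen. Values are mean ± SD, n ≥ 2 unless noted.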

D(2) dopamine receptor [1] = molecular target: T2, D(2) dopamine receptor (Homo sapiens, UniProt P14416); assay: Displacement of [3H]spiperone from human cloned dopamine D2L receptor at 1 uM
T2 sequence (P14416 whole entry): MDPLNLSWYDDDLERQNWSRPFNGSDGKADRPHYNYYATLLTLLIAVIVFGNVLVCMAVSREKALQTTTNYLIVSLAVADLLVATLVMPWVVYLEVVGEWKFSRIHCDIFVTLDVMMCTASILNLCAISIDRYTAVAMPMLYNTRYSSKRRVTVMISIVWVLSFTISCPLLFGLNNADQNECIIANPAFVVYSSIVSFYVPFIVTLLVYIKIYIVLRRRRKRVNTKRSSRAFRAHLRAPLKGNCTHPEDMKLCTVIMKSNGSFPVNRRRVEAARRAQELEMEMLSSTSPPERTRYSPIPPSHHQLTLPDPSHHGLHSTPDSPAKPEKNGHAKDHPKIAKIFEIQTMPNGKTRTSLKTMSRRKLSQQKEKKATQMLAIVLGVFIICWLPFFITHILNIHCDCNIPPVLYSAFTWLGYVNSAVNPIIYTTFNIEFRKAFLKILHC
How it was run: (§2)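 Single-point screen at 1 µM, reported as percent inhibition of radioligand binding: [3H]ketanserin at native rat 5-HT2A, [3H]nemonapride at human D4.2, [3H]spiperone at human D2L.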

[2] = molecular target: 5-hydroxytryptamine receptor 2A (Rattus norvegicus) (UniProt P14842); assay: Displacement of [3H]ketanserin from rat cloned 5HT2A receptor at 1 uM
Chain of 5-hydroxytryptamine receptor 2A (Rattus norvegicus) (P14842 whole entry): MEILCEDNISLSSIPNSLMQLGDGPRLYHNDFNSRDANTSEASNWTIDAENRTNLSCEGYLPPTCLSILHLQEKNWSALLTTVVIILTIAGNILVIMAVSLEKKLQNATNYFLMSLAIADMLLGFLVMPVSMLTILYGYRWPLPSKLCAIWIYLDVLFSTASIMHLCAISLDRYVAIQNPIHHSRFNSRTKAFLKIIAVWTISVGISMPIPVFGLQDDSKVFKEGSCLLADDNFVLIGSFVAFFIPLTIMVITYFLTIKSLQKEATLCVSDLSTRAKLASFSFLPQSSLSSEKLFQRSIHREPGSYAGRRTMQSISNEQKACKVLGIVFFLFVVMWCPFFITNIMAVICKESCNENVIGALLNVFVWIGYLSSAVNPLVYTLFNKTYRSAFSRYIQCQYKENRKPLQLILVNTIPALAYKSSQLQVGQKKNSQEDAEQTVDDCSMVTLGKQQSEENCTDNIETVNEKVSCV

[3] = molecular target: T3, D(4) dopamine receptor (Homo sapiens) (UniProt P21917); assay: Displacement of [3H]nemonapride from human cloned dopamine D4.2 receptor at 1 uM; how it was run: as §2
T3 sequence (whole entry): T1 sequence (P21917 whole entry)

D(2) dopamine receptor [4] = molecular target: T2, D(2) dopamine receptor; assay: Displacement of [3H]spiperone from human cloned dopamine D2L receptor; how it was run: as §1

SMILES | pKi (D(4) dopamine receptor) | Activity (D(2) dopamine receptor [1]) [%] | Activity [2] [%] | Activity [3] [%] | pKi (D(2) dopamine receptor [4])
O=C(c1cccc2ccccc12)N1CCC(NCCc2ccccc2)CC1 |  | 0 |  | 16 | 
O=C(NC1CCN(Cc2ccccc2)CC1)c1cccc2ccccc12 | 6.79 |  |  |  | < 6.00
O=C(c1ccc2ccccc2c1)N1CCC(NCC[C@H](O)c2ccccc2)CC1 |  |  |  | 49 | 
CC(c1ccccc1)N1CCC(NC(=O)c2ccc3ccccc3c2)CC1 (centres undefined) | 7.54 |  |  |  | 
O=C(NC1CCN(CCc2ccccc2)CC1)c1ccc2ccccc2c1 | 6.86 | 7 |  |  | 
O=C(NC1CCN(CCCc2ccccc2)CC1)c1ccc2ccccc2c1 | 7.20 | 13 |  |  | 
CC(c1ccccc1)N1CCC(NC(=O)c2cccc3ccccc23)CC1 (centres undefined) |  | 11 |  | 21 | 

More lines, main results first:

pKi (D(4) dopamine receptor) | Activity (D(2) dopamine receptor [1]) [%] | Activity [2] [%] | Activity [3] [%] | SMILES | pKi (D(2) dopamine receptor [4])
6.65 | 0 | 41 |  | O=C(c1ccc2ccccc2c1)N1CCC(NCCCc2ccccc2)CC1 | 
 | 0 | 10 | 1 | O=C(c1cccc2ccccc12)N1CCC(NCc2ccccc2)CC1 | 
6.68 | 0 | 50 |  | O=C(c1ccc2ccccc2c1)N1CCC(NCCc2ccccc2)CC1 | 
 | 0 |  | 45 | O=C(NC1CCN(CC[C@H](O)c2ccccc2)CC1)c1cccc2ccccc12 | 
6.78 | 0 | 8 |  | O=C(c1ccc2ccccc2c1)N1CCC(NCc2ccccc2)CC1 | 
6.44 | 18 |  |  | O=C(NC1CCN(CCCCc2ccccc2)CC1)c1cccc2ccccc12 | 
6.55 | 22 |  |  | O=C(NC1CCN(CCCCc2ccccc2)CC1)c1ccc2ccccc2c1 | 
6.64 | 3 |  |  | O=C(NC1CCN(CCc2ccccc2)CC1)c1cccc2ccccc12 | 
7.96 |  |  |  | O=C(NC1CCN(Cc2ccccc2)CC1)c1ccc2ccccc2c1 | < 6.00
 | 0 | 35 | 52 | O=C(c1cccc2ccccc12)N1CCC(NCCCc2ccccc2)CC1 | 
7.15 | 9 |  |  | O=C(NC1CCN(CCCc2ccccc2)CC1)c1cccc2ccccc12 | 
